Test results: ChEMBL document CHEMBL1944618, “Synthesis and antifungal activity of a new series of 2-(1H-imidazol-1-yl)-1-phenylethanol derivatives” (Eur J Med Chem, 2012)
In brackets after ≈: the same amount, converted by molar mass.

Legend:
Candida parapsilosis [1] = experiment: Antifungal activity against Candida parapsilosis DSM 11224 after 48 hrs by M27-A3 CLSI method; format: functional
In short: (§1)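 Broth microdilution in RPMI 1640, two-fold serial dilutions, final test range 0.125–64 µg mL-1 (fluconazole reference 0.0078–128 µg mL-1). Inoculum 1.0×10^3–1.5×10^3 cells mL-1 from yeasts grown 24 h at 35 °C on Sabouraud dextrose agar. Incubation 35 °C, read at 48 h. MIC = lowest concentration giving >50% turbidity decrease versus growth control. Run three times in triplicate. C. parapsilosis ATCC22019 served as QC.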

Pichia kudriavzevii [2] = experiment: Antifungal activity against Candida krusei DSM 6128 after 48 hrs by M27-A3 CLSI method; format: functional; conditions: DSM 6128, 48 h; in short: as §1
Candida albicans [3] = experiment: Antifungal activity against Candida albicans after 48 hrs by M27-A3 CLSI method; format: functional; in short: as §1
Pichia kudriavzevii [4] = experiment: Ratio MIC for fluconazole to compound for Candida krusei after 48 hrs by M27-A3 CLSI method; format: functional
[5] = Selectivity index, ratio of CC50 for human U937 cells to MIC for Candida Sp.; format: functional, U-937
In short: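 SI = CC50 from the 48 h U937 MTT assay divided by the mean MIC across all Candida species. That MIC comes from CLSI M27-A3 broth microdilution in RPMI 1640, 35 °C, read at 48 h.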

Candida tropicalis [6] = experiment: Antifungal activity against Candida tropicalis PMC 0910 after 48 hrs by M27-A3 CLSI method; format: functional; conditions: PMC 0910, 48 h; in short: as §1
Nakaseomyces glabratus [7] = experiment: Antifungal activity against Candida glabrata PMC 0805 after 48 hrs by M27-A3 CLSI method; format: functional; conditions: PMC 0805, 48 h; in short: as §1
Candida tropicalis [8] = experiment: Antifungal activity against Candida tropicalis DSM 11953 after 48 hrs by M27-A3 CLSI method; format: functional; conditions: DSM 11953, 48 h; in short: as §1
Candida parapsilosis [9] = experiment: Antifungal activity against Candida parapsilosis ATCC 22019 after 48 hrs by M27-A3 CLSI method; format: functional; conditions: Lodderomyces parapsilosis, ATCC 22019, 48 h; in short: as §1
[10] = Cytotoxicity against human U937 cells after 48 hrs by MTT assay; format: cell-based, U-937
In short: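 U937 human monocytic cells, 2×10^4 per well, in phenol-red-free RPMI 1640 with 10% FBS, L-glutamine, penicillin and streptomycin. Exposed 48 h at 37 °C, 5% CO2, to compounds dissolved in DMSO at final 8–128 µg mL-1, at least five concentrations, each in three replicates. MTT added for 3–4 h, crystals dissolved, OD read at 570 nm. CC50 taken against DMSO-only control. Means ± SD from three independent experiments.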

Candida = experiment: Antifungal activity against Candida sp. after 48 hrs by M27-A3 CLSI method; format: functional; in short: as §1
Candida albicans [11] = experiment: Antifungal activity against Candida albicans ATCC 24433 after 48 hrs by M27-A3 CLSI method; format: functional; in short: as §1
Candida albicans [12] = experiment: Antifungal activity against Candida albicans ATCC 10231 after 48 hrs by M27-A3 CLSI method; format: functional; conditions: ATCC 10231, 48 h; in short: as §1
Candida parapsilosis [13] = experiment: Antifungal activity against Candida parapsilosis after 48 hrs by M27-A3 CLSI method; format: functional; conditions: Lodderomyces parapsilosis; in short: as §1
Nakaseomyces glabratus [14] = experiment: Antifungal activity against Candida glabrata after 48 hrs by M27-A3 CLSI method; format: functional; in short: as §1
Candida tropicalis [15] = experiment: Antifungal activity against Candida tropicalis after 48 hrs by M27-A3 CLSI method; format: functional; in short: as §1
Pichia kudriavzevii [16] = experiment: Antifungal activity against Candida krusei after 48 hrs by M27-A3 CLSI method; format: functional; in short: as §1
Pichia kudriavzevii [17] = experiment: Antifungal activity against Candida krusei PMC 0613 after 48 hrs by M27-A3 CLSI method; format: functional; in short: as §1
Candida albicans [18] = experiment: Antifungal activity against Candida albicans ATCC 76615 after 48 hrs by M27-A3 CLSI method; format: functional; conditions: ATCC 76615, 48 h; in short: as §1
Candida albicans [19] = experiment: Antifungal activity against Candida albicans ATCC 3153 after 48 hrs by M27-A3 CLSI method; format: functional; conditions: ATCC 3153, 48 h; in short: as §1
Candida tropicalis [20] = experiment: Antifungal activity against Candida tropicalis DSM11953 after 48 hrs by M27-A3 CLSI method
Pichia kudriavzevii [21] = experiment: Ratio MIC for fluconazole to compound for Candida krusei PMC 0613 after 48 hrs by M27-A3 CLSI method; format: functional
Pichia kudriavzevii [22] = experiment: Ratio MIC for fluconazole to compound for Candida krusei PMC0613 after 48 hrs by M27-A3 CLSI method
[23] = Lodderomyces parapsilosis, DSM 11224, 48 h, read-out: MIC
[24] = Candida albicans, ATCC 24433, 48 h, read-out: MIC
[25] = Pichia kudriavzevii, PMC 0613, 48 h, read-out: MIC

Structure (SMILES) | MIC (Candida parapsilosis [1]; [23]) | MIC (Pichia kudriavzevii [2]) | MIC (Candida albicans [3]) | MIC50 (Candida albicans [3]) | MIC90 (Candida albicans [3]) | Ratio (Pichia kudriavzevii [4]) | MIC (Candida tropicalis [6]) | MIC (Nakaseomyces glabratus [7]) | MIC (Candida tropicalis [8]) | MIC (Candida parapsilosis [9]) | MIC (Candida) | MIC50 (Candida) | MIC90 (Candida) | MIC (Candida albicans [11]; [24]) | MIC (Candida albicans [12]) | MIC (Pichia kudriavzevii [17]; [25]) | MIC (Candida parapsilosis [1]) | MIC (Candida tropicalis [20]) | MIC (Candida albicans [11]) | MIC (Pichia kudriavzevii [17]) | further results
O=C(OC(Cn1ccnc1)c1ccc(Cl)cc1)c1ccc(-c2ccccc2)cc1 (racemic) | 0.25 µg/mL (≈ 0.621 µM) | 4 µg/mL (≈ 9.93 µM) | 1.7 µg/mL (≈ 4.22 µM) | 1 µg/mL (≈ 2.48 µM) | 4 µg/mL (≈ 9.93 µM) | 7 | 1 µg/mL (≈ 2.48 µM) | 1 µg/mL (≈ 2.48 µM) | 0.125 µg/mL (≈ 0.31 µM) | 1 µg/mL (≈ 2.48 µM) | 1.9 µg/mL (≈ 4.72 µM) | 1 µg/mL (≈ 2.48 µM) | 4 µg/mL (≈ 9.93 µM) | 0.25 µg/mL (≈ 0.621 µM) | 1 µg/mL (≈ 2.48 µM) | 1 µg/mL (≈ 2.48 µM) | – | – | – | – | Selectivity Index [5]: 49.1; CC50 at 48 h [10]: 88.3 µg/mL (≈ 219 µM); MIC (Candida parapsilosis [13]): 1.05 µg/mL (≈ 2.61 µM); MIC (Nakaseomyces glabratus [14]): 1 µg/mL (≈ 2.48 µM); MIC (Candida tropicalis [15]): 0.89 µg/mL (≈ 2.21 µM); MIC (Pichia kudriavzevii [16]): 3.7 µg/mL (≈ 9.18 µM); MIC (Candida albicans [18]): 4 µg/mL (≈ 9.93 µM); MIC (Candida albicans [19]): 0.125 µg/mL (≈ 0.31 µM)
O=C(OC(Cn1ccnc1)c1ccccc1)c1ccc(-c2ccccc2)cc1 (single isomer, unassigned; (+)) | – | – | – | – | – | – | – | – | – | – | – | – | – | – | – | – | 26.67 µg/mL (≈ 72.4 µM) | 26.67 µg/mL (≈ 72.4 µM) | 33.7 µg/mL (≈ 91.5 µM) | 21.33 µg/mL (≈ 57.9 µM) | –
O=C(OC(Cn1ccnc1)c1ccc(F)cc1)c1ccc(-c2ccccc2)cc1 (single isomer, unassigned; (-)) | – | – | – | – | – | 90 | – | – | – | – | – | – | – | – | – | – | 0.08 µg/mL (≈ 0.207 µM) | 0.27 µg/mL (≈ 0.699 µM) | 0.125 µg/mL (≈ 0.323 µM) | 0.125 µg/mL (≈ 0.323 µM) | Ratio (Pichia kudriavzevii [21]): 90; Ratio (Pichia kudriavzevii [22]): 90
OC(Cn1cncn1)(Cn1cncn1)c1ccc(F)cc1F [FLUCONAZOLE] | 1 µg/mL (≈ 3.27 µM) | 16 µg/mL (≈ 52.2 µM) | 4.9 µg/mL (≈ 16 µM) | 1 µg/mL (≈ 3.27 µM) | 16 µg/mL (≈ 52.2 µM) | – | 2.5 µg/mL (≈ 8.16 µM) | 0.5 µg/mL (≈ 1.63 µM) | 1 µg/mL (≈ 3.27 µM) | 2 µg/mL (≈ 6.53 µM) | 7.9 µg/mL (≈ 25.8 µM) | 2 µg/mL (≈ 6.53 µM) | 16 µg/mL (≈ 52.2 µM) | 1 µg/mL (≈ 3.27 µM) | 2 µg/mL (≈ 6.53 µM) | 12 µg/mL (≈ 39.2 µM) | – | – | – | – | MIC (Candida parapsilosis [13]): 1.6 µg/mL (≈ 5.22 µM); MIC (Nakaseomyces glabratus [14]): 0.87 µg/mL (≈ 2.84 µM); MIC (Candida tropicalis [15]): 3.25 µg/mL (≈ 10.6 µM); MIC (Pichia kudriavzevii [16]): 26 µg/mL (≈ 84.9 µM); MIC (Candida albicans [18]): 0.25 µg/mL (≈ 0.816 µM); MIC (Candida albicans [19]): 16 µg/mL (≈ 52.2 µM)
O=C(OC(Cn1ccnc1)c1ccccc1)c1ccc(-c2ccccc2)cc1 (single isomer, unassigned; (-)) | – | – | – | – | – | 30 | – | – | – | – | – | – | – | – | – | – | 0.125 µg/mL (≈ 0.339 µM) | 0.15 µg/mL (≈ 0.407 µM) | 0.15 µg/mL (≈ 0.407 µM) | 0.37 µg/mL (≈ 1 µM) | Ratio (Pichia kudriavzevii [21]): 30; Ratio (Pichia kudriavzevii [22]): 30
O=C(OC(Cn1ccnc1)c1ccc(F)cc1)c1ccc(-c2ccccc2)cc1 (single isomer, unassigned; (+)) | – | – | – | – | – | – | – | – | – | – | – | – | – | – | – | – | 35.55 µg/mL (≈ 92 µM) | 32 µg/mL (≈ 82.8 µM) | 64 µg/mL (≈ 166 µM) | 64 µg/mL (≈ 166 µM) | –
O=C(COc1ccccc1)OC(Cn1ccnc1)c1ccc(Cl)cc1 (racemic) | 8 µg/mL (≈ 22.4 µM) | > 64 µg/mL | 67.7 µg/mL (≈ 190 µM) | 64 µg/mL (≈ 179 µM) | 128 µg/mL (≈ 359 µM) | – | 4 µg/mL (≈ 11.2 µM) | 16 µg/mL (≈ 44.8 µM) | > 64 µg/mL | 32 µg/mL (≈ 89.7 µM) | 51.3 µg/mL (≈ 144 µM) | 16 µg/mL (≈ 44.8 µM) | 128 µg/mL (≈ 359 µM) | 2 µg/mL (≈ 5.61 µM) | 4 µg/mL (≈ 11.2 µM) | 16 µg/mL (≈ 44.8 µM) | – | – | – | – | MIC (Candida albicans [18]): > 64 µg/mL; MIC (Candida albicans [19]): 16 µg/mL (≈ 44.8 µM)
